From article PMC10864842 (Saudi Pharmaceutical Journal : SPJ, 2024) come the findings set out here.

Each structure is given as a SMILES string. “And” between values parts separate entries of the source, which are not always exact repeats. Equal values may be shown once. Read-outs that look alike come from different tables or passages of the source.

For one series, the target named is PI3Kδ (Homo sapiens, UniProt O00329). Kind of series: PI3Kδ inhibition assay. Format: biochemical.
The subject of series [1] is MDA-MB-231 breast cancer cells. In words: MTT assay on MDA-MB-231 cells. Format: cell-based. The settings on record: Homo sapiens. The procedure, abridged: (§1)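 Cells kept in DMEM with 10% (v/v) FBS and 1% (v/v) streptomycin/penicillin at 37 °C and 5% CO2. About 10^4 cells/ml were seeded and grown for 24 h. Test compounds in DMSO were added at 6.25, 12.5, 25, 50 and 100 µg/ml for 24 and 48 h. Medium was replaced with 5 mg/mL MTT for 3–4 h. Formazan was dissolved in acidified isopropanol and read at 630 nm. Viability is expressed as % of untreated cells.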

Series [2] has as its system MDA-MB-231 cells. In words: Morphological study by inverted microscope. The format is cell-based. The conditions noted are these: 48 h. The procedure, abridged:
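MDA-MB-231 cells were grown in DMEM with 10% FBS and 1% streptomycin/penicillin at 37 °C, 5% CO2. They were treated with varying concentrations of test compound for 48 h and examined by inverted light microscopy. Phenotypic changes were scored as cell shrinkage, apoptotic body formation and membrane blebbing.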

For series [3], the system named is MDA-MB-231 cells. In words: qRT-PCR relative gene expression of P53, BAX and BCL-2. The conditions noted are these: MDA-MB-231, 48 h. The format is cell-based. The gist of the method:
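RNA was extracted from cells after 48 h of treatment with test compound, and its purity was checked by nanodrop. P53, BAX and BCL-2 expression was normalised to β-actin as the housekeeping gene. Treated and untreated cells were compared by ANOVA.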
For orientation: Real-time PCR tracks product formation cycle by cycle.

The target in series [4] is T1, KSP ATPase (Homo sapiens, UniProt P52732).
T1 sequence (P52732 1-1056): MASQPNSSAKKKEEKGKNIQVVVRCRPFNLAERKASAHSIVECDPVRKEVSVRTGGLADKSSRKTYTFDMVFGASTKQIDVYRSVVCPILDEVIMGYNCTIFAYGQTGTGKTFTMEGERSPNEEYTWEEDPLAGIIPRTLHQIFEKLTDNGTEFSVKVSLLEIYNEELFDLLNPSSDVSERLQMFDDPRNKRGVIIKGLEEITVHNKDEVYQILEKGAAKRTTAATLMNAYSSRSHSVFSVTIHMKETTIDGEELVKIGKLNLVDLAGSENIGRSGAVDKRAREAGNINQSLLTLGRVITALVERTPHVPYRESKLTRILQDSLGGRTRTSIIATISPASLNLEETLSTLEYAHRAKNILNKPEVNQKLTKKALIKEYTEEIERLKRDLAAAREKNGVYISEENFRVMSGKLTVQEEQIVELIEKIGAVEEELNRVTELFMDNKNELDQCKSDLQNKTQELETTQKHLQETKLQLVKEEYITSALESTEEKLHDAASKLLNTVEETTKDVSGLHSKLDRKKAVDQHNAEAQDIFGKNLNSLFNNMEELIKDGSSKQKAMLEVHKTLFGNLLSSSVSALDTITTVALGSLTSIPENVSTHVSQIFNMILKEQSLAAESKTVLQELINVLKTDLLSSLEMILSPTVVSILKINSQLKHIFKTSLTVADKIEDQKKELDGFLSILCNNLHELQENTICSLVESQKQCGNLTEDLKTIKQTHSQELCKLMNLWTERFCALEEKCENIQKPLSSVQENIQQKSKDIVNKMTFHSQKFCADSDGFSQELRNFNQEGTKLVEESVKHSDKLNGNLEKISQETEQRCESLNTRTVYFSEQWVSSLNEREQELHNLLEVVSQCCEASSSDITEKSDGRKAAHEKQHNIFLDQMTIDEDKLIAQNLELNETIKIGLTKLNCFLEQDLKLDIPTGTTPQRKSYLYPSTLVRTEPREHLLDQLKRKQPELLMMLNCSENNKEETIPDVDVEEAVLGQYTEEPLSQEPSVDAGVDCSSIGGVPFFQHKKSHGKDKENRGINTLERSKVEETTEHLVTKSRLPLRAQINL
In words: Microtubule-activated KSP ATPase end-point assay. The conditions noted are these: read-out: KSP ATPase inhibition [%]. The format is biochemical.

In series [5] the target is T1, KSP ATPase. Kind of series: Microtubule-activated KSP ATPase kinetic assay. The format is biochemical.
Series [6] in a line: MTT assay on oral epithelial normal cells. Format: cell-based. The procedure, abridged:
as §1
On the technique in general: Tetrazolium dyes change colour on reduction, which living cells bring about.

The test system of series [7] is MDA-MB-231 cells. Kind of series: Annexin V-FITC/PI flow cytometry. Format: cell-based. The settings on record: MDA-MB-231, Annexin V-FITC & PI, post-treatment. The procedure, abridged: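 MDA-MB-231 cells were kept in DMEM with 10% FBS and 1% streptomycin/penicillin at 37 °C under 5% CO2. Cells were treated with the test compound for 48 h, with doxorubicin as the standard and untreated cells for comparison. Cells were then harvested, rinsed, suspended in PBS, stained with Annexin V-FITC/PI and held 20 min in the dark before flow cytometry. Early apoptosis was Annexin V+/PI−; late apoptosis was Annexin V+/PI+.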
On the technique in general: In flow cytometry, cells or beads pass a laser one at a time.

Series [8] relates to MDA-MB-231 cells. Kind of series: DNA fragmentation by gel electrophoresis. The format is cell-based. The conditions noted are these: post-treatment. The procedure, abridged: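 MDA-MB-231 cells kept in DMEM with 10% FBS and 1% streptomycin/penicillin at 37 °C, 5% CO2. Genomic DNA was extracted with a commercial kit from cells before and after test compound treatment, and its quality was checked by nanodrop. DNA plus 1X loading dye was run on agarose gel, viewed under a UV transilluminator and imaged on a gel documentation system. Doxorubicin served as reference.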

[9] abbreviates: MDA-MB-231, 24 h, read-out: IC50 after 24 h (µM).
Where [10] appears, read: MDA-MB-231, 24 h, read-out: IC50 after 24 h in µg/mL.
Where [11] appears, read: MDA-MB-231, 48 h, read-out: IC50 after 48 h (µM).
[12] abbreviates: MDA-MB-231, 48 h, read-out: IC50 after 48 h in µg/mL.

Sequence of PI3Kδ (O00329 whole entry): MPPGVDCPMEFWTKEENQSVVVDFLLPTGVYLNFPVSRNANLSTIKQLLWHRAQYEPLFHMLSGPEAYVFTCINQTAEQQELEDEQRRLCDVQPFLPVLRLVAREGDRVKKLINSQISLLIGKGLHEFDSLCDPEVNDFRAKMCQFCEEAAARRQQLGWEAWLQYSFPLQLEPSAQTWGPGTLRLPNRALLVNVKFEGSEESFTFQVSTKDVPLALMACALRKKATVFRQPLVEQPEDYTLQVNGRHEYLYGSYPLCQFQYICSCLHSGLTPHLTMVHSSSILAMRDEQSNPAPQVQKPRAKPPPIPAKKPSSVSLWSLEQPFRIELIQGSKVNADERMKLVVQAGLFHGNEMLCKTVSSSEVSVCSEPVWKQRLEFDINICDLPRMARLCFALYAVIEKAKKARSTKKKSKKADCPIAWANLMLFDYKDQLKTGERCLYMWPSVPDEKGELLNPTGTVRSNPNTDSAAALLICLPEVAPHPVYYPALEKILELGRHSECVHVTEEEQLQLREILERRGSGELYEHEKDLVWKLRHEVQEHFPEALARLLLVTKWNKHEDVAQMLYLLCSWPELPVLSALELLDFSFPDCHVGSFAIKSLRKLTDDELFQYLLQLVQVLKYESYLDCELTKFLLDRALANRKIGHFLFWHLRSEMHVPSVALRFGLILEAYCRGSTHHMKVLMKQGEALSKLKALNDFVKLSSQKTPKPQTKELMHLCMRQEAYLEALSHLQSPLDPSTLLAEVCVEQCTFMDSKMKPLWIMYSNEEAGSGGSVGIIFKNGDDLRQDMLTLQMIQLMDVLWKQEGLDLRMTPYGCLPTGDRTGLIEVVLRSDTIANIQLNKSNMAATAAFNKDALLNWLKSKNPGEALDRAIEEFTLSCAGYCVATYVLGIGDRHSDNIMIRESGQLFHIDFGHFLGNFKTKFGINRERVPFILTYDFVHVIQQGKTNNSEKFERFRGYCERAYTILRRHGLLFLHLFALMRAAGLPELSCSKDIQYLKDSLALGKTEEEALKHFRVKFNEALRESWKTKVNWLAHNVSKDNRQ
Sequence of PI3Kδ (P27986 whole entry partner): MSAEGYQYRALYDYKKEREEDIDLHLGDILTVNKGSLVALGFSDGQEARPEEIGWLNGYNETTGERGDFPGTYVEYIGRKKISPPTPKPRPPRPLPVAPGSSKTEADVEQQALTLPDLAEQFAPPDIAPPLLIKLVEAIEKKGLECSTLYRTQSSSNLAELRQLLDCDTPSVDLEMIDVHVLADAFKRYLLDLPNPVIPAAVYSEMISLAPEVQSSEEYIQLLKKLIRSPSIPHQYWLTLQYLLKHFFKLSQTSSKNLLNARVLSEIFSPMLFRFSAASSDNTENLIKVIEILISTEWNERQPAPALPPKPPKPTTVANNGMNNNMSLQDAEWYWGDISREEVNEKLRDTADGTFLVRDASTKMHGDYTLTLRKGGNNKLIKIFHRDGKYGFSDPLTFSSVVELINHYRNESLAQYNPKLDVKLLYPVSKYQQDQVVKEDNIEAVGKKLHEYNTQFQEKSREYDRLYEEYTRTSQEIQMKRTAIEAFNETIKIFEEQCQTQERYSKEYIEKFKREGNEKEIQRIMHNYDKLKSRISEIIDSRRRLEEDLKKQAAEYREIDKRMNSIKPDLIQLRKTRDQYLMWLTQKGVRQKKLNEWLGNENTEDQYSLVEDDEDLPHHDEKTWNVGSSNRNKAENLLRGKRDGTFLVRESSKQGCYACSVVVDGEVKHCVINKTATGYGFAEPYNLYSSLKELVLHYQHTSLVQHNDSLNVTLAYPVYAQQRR

In the case of `CC(C)=CCSc1nc2ccc(Cl)cc2c(=O)n1-c1ccc(F)cc1` [Compound 3b, 6-Chloro-3-(4-fluorophenyl)-2-((3-methylbut-2-en-1-yl)thio)quinazolin-4(3H)-one], the IC50 is 0.0323 ± 0.00218 µM against PI3Kδ; 47.5 µM in series [1] (setting [9]); 17.8 ± 0.12 µg/mL in series [1] (setting [10]); 16.3 µM in [1] (setting [11]); 6.1 ± 0.1 µg/mL in series [1] (setting [12]); 0.0858 µM against KSP ATPase [5]. Also, the “Morphological changes of treated cells” value with MDA-MB-231 cells [2] was “cell shrinkage, apoptotic bodies formation, and membrane blebbing”. In the series with MDA-MB-231 cells [3], the “Relative gene expression of BAX” value is recorded as “significant overexpression”. Also, in the series on MDA-MB-231 cells [3], the “Relative gene expression of BCL-2” value is given as “downregulation”. The “Relative gene expression of P53” value in the series on MDA-MB-231 cells [3] is reported as “significant overexpression”. For the same compound, the inhibition at 2 µM on KSP ATPase [4] was determined as 89.6 ± 3.42%. In addition, the IC50 at 48 h in series [6] was 98 µg/mL and 261 µM. Moreover, the “Number of cells in the early and late apoptosis versus untreated cells” value in the series on MDA-MB-231 cells [7] was “significant increase”. In addition, in the series on MDA-MB-231 cells [8], the DNA fragmentation entry was “internucleosomal fragmentation was noticed”.

On to `O=c1c2cc(Cl)ccc2nc(SCc2ccc(F)cc2)n1-c1ccc(F)cc1` [Compound 3e, 6-Chloro-2-((4-fluorobenzyl)thio)-3-(4-fluorophenyl)quinazolin-4(3H)-one], for which the IC50 was 0.0454 ± 0.00205 µM at PI3Kδ; 21.5 µM in [1] (setting [9]); 8.94 ± 0.08 µg/mL in [1] (setting [10]); 9.97 µM in series [1] (setting [11]); 4.14 ± 0.11 µg/mL in series [1] (setting [12]); 0.0684 µM at KSP ATPase [5]. In the series with MDA-MB-231 cells [2], the “Morphological changes of treated cells” value is “cell shrinkage, apoptotic bodies formation, and membrane blebbing”. Besides, the “Relative gene expression of BAX” value in the series with MDA-MB-231 cells [3] is reported as “significant overexpression”. In addition, the “Relative gene expression of BCL-2” value with MDA-MB-231 cells [3] is given as “downregulation”. In addition, the “Relative gene expression of P53” value with MDA-MB-231 cells [3] was “significant overexpression”. For the same compound, at KSP ATPase [4], the inhibition at 2 µM came out at 93.3 ± 2.1%. For the same compound, in series [6], the IC50 at 48 h is 92.1 µg/mL and 222 µM. In addition, in the series on MDA-MB-231 cells [7], the “Number of cells in the early and late apoptosis versus untreated cells” value is reported as “significant increase”. Further, in the series with MDA-MB-231 cells [8], the DNA fragmentation result is reported as “internucleosomal fragmentation was noticed”.

For orientation: inhibition means how much of the control response was suppressed.
